Reference: the EternaBench riboswitch data

Tested on: MS2 coat protein
Assay: apparent Kd, MS2 coat protein; higher = weaker binding; RNA-MaP array; FMN 200 µM where present
In short: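 Each design was made on Illumina sequencing-chip clusters by stalled E. coli RNA polymerase and titrated with SNAP-549-labelled MS2 coat protein from 0.7 or 1.5 nM, doubling to 3 µM, in the absence and then the presence of constant ligand. The buffer was 100 mM Tris-HCl pH 7.5, 80 mM KCl, 4 mM MgCl2, BSA, DTT, yeast tRNA and Tween-20. The apparent Kd is the median of filtered per-cluster fits of binding curves, with green signal normalised to red-channel RNA signal and control-cluster median Fmax.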

[1] = designed as: OFF switch for flavin mononucleotide, no ligand
[2] = ligand present: flavin mononucleotide, designed as: OFF switch for flavin mononucleotide
[3] = designed as: ON switch for flavin mononucleotide, no ligand
[4] = ligand present: flavin mononucleotide, designed as: ON switch for flavin mononucleotide

Sequence | apparent Kd [1] | apparent Kd [2] | apparent Kd [3] | apparent Kd [4]
AGAAACUACGAGAAGGACAUAUGGUACUUCAGUUACAUGAGGAUCACCCAUGUAGGAUAUCGUAGUUUCAGGAUCGUGAGAUCA | 22 nM | 169 nM | – | –
AUGAAGAAUUAAGGAUAUUGAUUACAUAUGUUUAACAUGAGGAUCACCCAUGUGGGUUGCGGUAUCGAGAAGGUAAAUUAAAAG | – | – | 198 nM | 178 nM
GGAUCGAGUGUGAGGAUAUGCUGGUCCUAAGAUCAGCAGAAGGCACAUGAGGAUCACCCAUGUGAAAACGGUCC | 26 nM | 182 nM | – | –
UUCCUACAUGAGGAUCACCCAUGUGAGGAUAUGCAUCGUAUUAUUCUCGUAUGUAGUAGCAGAAGGCGCAUUGG | 25.9 nM | 89.6 nM | – | –
GCUCUAUGCUAGAAGGCGUGAAACAUGAGGAUCACCCAUGUCAAAGAAGUGAGGAUAUAGCAUAGAGCAAAAGUGCGAAAGCAC | – | – | 16.9 nM | 7.32 nM
UAAUAAUAAUAAUAGCAGAUUACAUGAGGAUCACCCAUGUAUAAGGAUAUCGUCAGGAAUACUGACGAGAAGGUAUACAACUGC | 18.9 nM | 25.7 nM | – | –
UGUCCUUGAGGCUCGGACGUGUCGCCAGAAGGCAAUUUCUGACAUGAGGAUCACCCAUGUCCAAUUGAGGAUAUGGCUGCGAAG | – | – | 27.2 nM | 7.52 nM
GUCAGCUCGUGAGGAUAUACAUCACUGCUUCGGCAGUGUAUUAAAUCCACAUGAGGAUCACCCAUGUAGAAGGCACGAGCUGAU | 16.7 nM | 31 nM | – | –
UGGUACUAGGGAGGAUAUGGGAUGAUACAUGAGGAUCACCCAUGUUUAAGAAUGCCGAGAGGCAACUAGAAGGCCCUAGUACCU | – | – | 448 nM | 174 nM
GCCAGGAUGUGAGGAUAUGCUGAGGAUAACUCAGCAGAAGGCACAUGAGGAUCACCCAUGUACACUUAUCAUAAAUACCCUGGC | 11.9 nM | 16.3 nM | – | –
ACUAUACGAGGAUAUGCUGUCAGUACUCAGAGGUUAAUGUGACAUGAGGAUCACCCAUGUAGAAGGCGUUUACU | 34.2 nM | 23.8 nM | – | –
UAUAUAUAGUAAGGAUAUGUAUUAAUAUUAUAAACAGAAGGUACUGACAUGAGGAUCACCCAUGUUUUAGUGUGGGCAUGUAGA | 87.6 nM | 128 nM | – | –
UGAGCGACCACAGGAUAUACUUAGGAAGACCGAGUAGAAGGGUGGAAGAGCGUGCAGUGACAUGAGGAUCACCCAUGUGGUUGU | – | – | 156 nM | 70.1 nM
CCUCAGGCGGAGGAUAUCUAACAACAAUAACAAAGAGAAGGCCGCACAUGAGGAUCACCCAUGUGUAUGGGCCG | 12.4 nM | 22.8 nM | – | –
CUUAUGUGAGGAUAUGUACAGAAAAAACUGGGUGUAACUGUACAGAAGGCACAUGAGGAUCACCCAUGUGCCUU | 16.9 nM | 13.8 nM | – | –
CCAUGCAGUGUGAGGAUAUGCUGGUCCUUGGAUCAGCAGAAGGCACAUGAGGAUCACCCAUGUGAAUAGCGUGG | 44.6 nM | 356 nM | – | –
CUGCUUCGCUAAGGAUAUCACAUUGUCGAUCUGCGUGCAGCCUCCUGACAUGAGGAUCACCCAUGUGAGAAGGUAGACGACGUG | 19.4 nM | 22.5 nM | – | –
CCUGUUUGAUUCCUCUUAUACAUGAGGAUCACCCAUGUUAUCGAGGAUAUGCAUUAGAGUGUUUAGCAGAAGGCGAUGUAAUUG | 6.12 nM | 17.5 nM | – | –
CAUUAAUUAAUUAUAGUAUUUAUACAGGAUAUGUAACAUGAGGAUCACCCAUGUAUACAUGGGAAACAGAAGGGUAUUUAUAGA | 32 nM | 28.8 nM | – | –

Sequence | apparent Kd [1] | apparent Kd [2] | apparent Kd [3] | apparent Kd [4]
ACCUGGAUAGGAUAUACAUGAGGAUCACCCAUGUGACUCAGGCCAGGGAAGUACUUCGGUAGAAGGGUCCAGUA | 18.2 nM | 20.7 nM | – | –
AAAGGACAUGAGGAUCACCCAUGUCAGGAUAUCGCUUUAGGACAUACCCAUUAACCUGCGAGAAGGGACGGUGA | 32.8 nM | 44.6 nM | – | –
GACUGCAUGUAAGGAUAUCGACUGGAAUACAGUCGAGAAGGUACAUGAGGAUCACCCAUGUAAUAAGAUCAAUAAUAAGCAGUC | 14.9 nM | 33.1 nM | – | –
GGAUAGGACAGAGGAUAUACGUGCUAGAGAAACUAGCAAAAUUUCCUCACAUGAGGAUCACCCAUGUAGAAGGCUGUCCUAUCG | 14.5 nM | 543 nM | – | –
UGAACUUCAGAGAAGGUCGAAUCACAACGGUUCGAAGGAUAUCUGGAAACAUGAGGAUCACCCAUGUAACCGGGUGGAUGUCCU | 56.2 nM | 242 nM | – | –
CCAGAUAUGUGAGGAUAUAGAGUGGAAUACACUCUAGAAGGUAUGUGAGAACAUGAGGAUCACCCAUGUCAUUGAUUAUCUGGA | – | – | 24.7 nM | 24.6 nM
AUUAUAUAGGAAGGAUAUAGAAUAUUAUUUUAACAUGAGGAUCACCCAUGUAACCUUAUGUGUAGCUAGAAGGUCCAUUUGUUA | – | 315 nM | – | –
AGCGUACAAGCUGACAUGAGGAUCACCCAUGUGGUCUCAUGCGAGGAUAUCGGGAAGGAGGAUUCCGAGAAGGUGCGGUGAGCC | – | – | 275 nM | 44.9 nM
AAAUAAACUACGAAGAUAUCCUCACAUGAGGAUCACCCAUGUCAGGAUAUUUGUCCUAAAAGGACAGAGAAGGGACGUCGUAGA | 5.09 nM | 7.54 nM | – | –
GCCUUACCGGUCAGGAUAUACAUUUGUUACUCCUUGUAGAAGGGACAUGAGGAUCACCCAUGUACAUUACAUUC | 19.4 nM | 20.4 nM | – | –
UAGCUUGACGCAGGAUAUCCAAGGCUGAAAUGAGGAGAAGGGCGCCAAACAUGAGGAUCACCCAUGUAUUAUGCAGGGUCCUCA | 362 nM | 180 nM | – | –
GGAAAACAUGAGGAUCACCCAUGUGAGGAUAUCGAUGUCCAAAAAGAGGUGCGGGACUCGAGAAGGCACUUGGA | 55.1 nM | 54 nM | – | –
ACCACGUCAGCGAUAUGAUCGAGAGAUCAUGUCGCUGAAUUUAGAAGGACAUGAGGAUCACCCAUGUAGGAUAUGGGUCGUGGA | – | – | 39.1 nM | 11.8 nM
CGUUAUGAUAGAGGAUAUGUAAUACAUGAGGAUCACCCAUGUCACAUGGACAUUGUUUCUAAUUUACAGAAGGCUAUCCUUUCG | 20.3 nM | 16.3 nM | – | –
CUUUAGCUAGGAUAUACAUGAGGAUCACCCAUGUUAGCGGUCCAUUGGGCCGCGGGUUGUAGAAGGAGCAUUAA | 30.8 nM | 56.8 nM | – | –
CGUGGACUAGGAUAUUUACGAGGCUACAUGAGGAUCACCCAUGUGUUCUCGAGUACCAUGAAAGAAGGAGUAGCGA | 12.6 nM | 14 nM | – | –
AUCUUGAGAGGAUAUACAUGAGGAUCACCCAUGUUGCUAACACCAUGAGCUCAUUUACGUAGAAGGCUCAUCCG | 17.7 nM | 17.2 nM | – | –
UUACUCAUGUAAGGAUAUGCAGCUGAAACGGCUGCAGAAGGUACUAUAAUACAUGAGGAUCACCCAUGUAAAAUAAAUAAAGUU | – | – | 24.1 nM | 14.6 nM
GGCAAAUGAGCAGGAUAUACAGUACAUGCCUAAUGGACUCACGCACAUGAGGAUCACCCAUGUACGUAGAAGGGCUCCGAGGAG | 15.2 nM | 19.1 nM | – | –

Sequence | apparent Kd [1] | apparent Kd [2] | apparent Kd [3] | apparent Kd [4]
GCCGGAUUUGUGAGGAUAUACCUAUGGAUACAUAGGUAGAAGGCACAUGAGGAUCACCCAUGUACCUCACCGGC | 16.7 nM | 69.2 nM | – | –
CCAUAAAUGAUCCAUUUUUACUACAUGAGGAUCACCCAUGUGCAGGAUAUCGUGAAAGUUAAAUACGAGAAGGGCAAGAACUGC | 218 nM | 230 nM | – | –
AUGUUACAUGAGGAUCACCCAUGUGAGGAUAUGUGUACUGGUAAAAAAGUGUUUGGCCACAGAAGGCAUUUGGA | 29.1 nM | 31.2 nM | – | –
CUAUUGUGAGGAUAUCAGUAGUAGAACAAUAGUACUACUACUGAGAAGGCACAUGAGGAUCACCCAUGUUCCUC | 61.1 nM | 406 nM | – | –
CGUUCACAUGAGGAUCACCCAUGUCAGAUUUGGUCAGGAUAUGGUCUGCUUCCGCUAUUGCCAGAAGGGACUUUUG | – | – | 28.9 nM | 22.7 nM
CGUCGAAAUGUAGGAUAUCUGCACGAUUAGUGCAGAGAAGGACAUGAGGAUCACCCAUGUAGAUCACGACGAAUUAAUUUAAUU | 60.7 nM | 480 nM | – | –
GCACGGCAUGUAGGAUAUCGAGCUCAAAGAGCUCGAGAAGGACAUGAGGAUCACCCAUGUGCUCACAGACAGUGAGCGCUGUGC | 25.1 nM | 91.5 nM | – | –
AAAAGACAUGAGGAUCACCCAUGUAAAGACGUAGGAGGAUAUGUAUGGAAACCAUACUGUACAGAAGGCCUUUGUC | – | – | 23.8 nM | 18.3 nM
AAAUUUAACGAAGGAUAUGGUGACAUGAGGAUCACCCAUGUUAAUUUUGUGAUCUUGUUUAAGUUCCAGAAGGUCGUAUACAUA | 210 nM | 600 nM | – | –
UAGUUACAUGAGGAUCACCCAUGUGAGGAUAUGAGUCAGUCACGGUGACGUGGCUGACUCAGAAGGCACUAUGG | 198 nM | 154 nM | – | –
GGAGAACAUGAGGAUCACCCAUGUGAGAGGGAUGUAGGAUAUGUGAGGAGUAAAGGAGGGACAGAAGGACAGAGAU | – | – | 45.8 nM | 43.8 nM
GCCAUCGCAUGAGGAUAUGCUCCCGUUUCGGGAGCAGAAGGCAUGUCAUAAGACAUGAGGAUCACCCAUGUGGUAAAGAUGGCA | – | – | 237 nM | 10.3 nM
CUGAGCUUAGGAUAUACGUGUUGAUCUGAUCUCGACCUAUUACAUGAGGAUCACCCAUGUAGAAGGGAGCCGGA | 17.6 nM | 19.3 nM | – | –
UUAAUGUCAGGAUAUCUUAGGUGGGUGCGAAGAUUCAUUUUGGAGAAGGGACAUGAGGAUCACCCAUGUACCUU | 18.7 nM | 19.5 nM | – | –
GUCCUUUCUGAGGAUAUUAUUUUUUUCGAUUGAUAAGAAGGCAGUACAUGAGGAUCACCCAUGUGGGUUGUCUG | 26.8 nM | 28.3 nM | – | –
UUUACAUGAGGAUCACCCAUGUAUAGAACGGUUCAUUAAAGUGAGGAUAUACGAAAUUUAAAAUCGUAGAAGGCACUGGGUACA | – | – | 17 nM | 19.1 nM
CUACCUUAUGAGAAGGCGGUCAUGAAACAUGAUCGAGGAUAUCAUGUAAACAUGAGGAUCACCCAUGUAUGGGUAUUAUGGUAU | – | – | 146 nM | 26.4 nM
UUACUACAUGAGGAUCACCCAUGUCAGGAUAUUGUCUAUACCUUGGAAUACGUGUCGACAAGAAGGGACUAUAU | 21.1 nM | 24 nM | – | –
